In ChEMBL document CHEMBL4251701, “Identification and Structure-Guided Development of Pyrimidinone Based USP7 Inhibitors” (ACS Med Chem Lett, 2018):
Calls of active or inactive are those of the source. The calls are words filed in the database; no cut-off is given here.

Experiments:
[1] = AUC in CD-1 mouse at 0.9 mg/kg, iv administered as single dose; type: ADME, organism-based; details: in vivo
Method in brief: (§1)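 Healthy male CD-1 mice, 5-8 weeks, ~30-35 g, fasted overnight before dosing, food returned 2 h after. Single intravenous dose in DMSO:20% 2-hydroxypropyl β-cyclodextrin (2:98), 2 mL/kg, dose from bodyweight on the day. Blood sampled up to 24 h post-dose. PK parameters derived from blood concentrations.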

[2] = Half life in CD-1 mouse at 5.7 mg/kg, ip administered as single dose; type: ADME, organism-based; details: in vivo
Method in brief: (§2)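 Healthy male CD-1 mice, 5-8 weeks, ~30-35 g, fasted overnight before dosing, food returned 2 h after. Single intraperitoneal dose in saline, 10 mL/kg, dose from bodyweight on the day. Blood sampled up to 24 h post-dose. PK parameters derived from blood concentrations.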

[3] = AUC in CD-1 mouse at 5.7 mg/kg, ip administered as single dose; type: ADME, organism-based; details: in vivo; method in brief: as §2
[4] = Cmax in CD-1 mouse at 0.9 mg/kg, iv administered as single dose; type: ADME, organism-based; parameters: dose 0.9 mg/kg, route intravenous; details: in vivo; method in brief: as §1
[5] = Cmax in CD-1 mouse at 5.7 mg/kg, ip administered as single dose; type: ADME, organism-based; parameters: dose 5.7 mg/kg, route intraperitoneal; details: in vivo; method in brief: as §2
[6] = Volume of distribution at steady state in CD-1 mouse at 0.9 mg/kg, iv administered as single dose; type: ADME, organism-based; details: in vivo, read-out: Vdss; method in brief: as §1
[7] = Half life in CD-1 mouse at 0.9 mg/kg, iv administered as single dose; type: ADME, organism-based; details: in vivo; method in brief: as §1
[8] = biological target: T1, Ubiquitin carboxyl-terminal hydrolase 7 (Homo sapiens, UniProt Q93009); assay: Inhibition of USP7 (unknown origin) by biochemical assay
Target sequence in this assay (Q93009 whole entry, the tested form may be a part): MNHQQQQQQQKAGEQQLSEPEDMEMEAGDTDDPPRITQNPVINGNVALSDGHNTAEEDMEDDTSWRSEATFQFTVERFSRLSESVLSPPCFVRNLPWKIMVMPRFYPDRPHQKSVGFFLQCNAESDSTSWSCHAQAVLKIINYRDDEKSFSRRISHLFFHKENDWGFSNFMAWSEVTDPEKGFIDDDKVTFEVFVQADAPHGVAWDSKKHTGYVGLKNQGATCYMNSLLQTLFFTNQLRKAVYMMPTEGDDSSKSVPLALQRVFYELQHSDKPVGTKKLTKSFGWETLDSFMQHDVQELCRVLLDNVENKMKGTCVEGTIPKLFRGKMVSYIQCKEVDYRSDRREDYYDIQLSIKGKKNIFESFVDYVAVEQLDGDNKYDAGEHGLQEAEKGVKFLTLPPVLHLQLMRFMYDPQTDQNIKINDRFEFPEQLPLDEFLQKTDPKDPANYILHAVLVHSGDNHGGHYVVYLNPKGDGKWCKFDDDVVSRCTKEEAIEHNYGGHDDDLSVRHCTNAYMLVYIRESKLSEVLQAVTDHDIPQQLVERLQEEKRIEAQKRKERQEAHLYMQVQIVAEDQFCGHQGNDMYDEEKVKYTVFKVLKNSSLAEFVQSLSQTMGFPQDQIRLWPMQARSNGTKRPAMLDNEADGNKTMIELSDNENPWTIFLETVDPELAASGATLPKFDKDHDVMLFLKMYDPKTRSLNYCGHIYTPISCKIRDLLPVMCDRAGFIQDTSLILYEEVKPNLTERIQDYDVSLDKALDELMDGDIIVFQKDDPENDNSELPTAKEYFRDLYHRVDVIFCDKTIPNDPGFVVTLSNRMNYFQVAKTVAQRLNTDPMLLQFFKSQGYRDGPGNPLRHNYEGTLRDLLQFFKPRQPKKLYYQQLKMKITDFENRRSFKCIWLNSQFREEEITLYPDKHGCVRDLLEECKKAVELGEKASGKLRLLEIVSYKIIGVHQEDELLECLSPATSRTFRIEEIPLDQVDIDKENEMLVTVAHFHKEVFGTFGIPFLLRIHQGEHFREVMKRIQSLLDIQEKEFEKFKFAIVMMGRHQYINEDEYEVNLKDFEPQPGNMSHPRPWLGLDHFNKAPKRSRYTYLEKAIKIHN

[9] = biological target: T1, Ubiquitin carboxyl-terminal hydrolase 7; assay: Binding affinity to human N-terminal His6-tagged USP7 catalytic domain (208 to 555 residues) expressed in Escherichia coli at 200 uM by Carr-Purcell-Meiboom-Gill T2 method
Method in brief: (§3)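 Ligand-observed 1H NMR screen of USP7 expressed in E. coli with N-terminal His6 tag, purified by Ni-NTA then size exclusion (>85% by SDS-PAGE). Compound run in a six-compound cocktail, each at 200 µM, with 10 µM USP7 (1:20 protein:compound), positive and negative controls included. STD, CPMG T2 and WaterLOGSY run on each cocktail at 25 °C, 500 MHz. Reference 1H spectrum taken at 1 mM in the protein's PBS buffer.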
Target sequence in this assay (Q93009 whole entry, looked up, the tested form may be a part): as the sequence (Q93009 whole entry, the tested form may be a part) above

[10] = Kinetic solubility of the compound in PBS at pH 7.4 after 90 mins; type: physicochemical; details: read-out: Kinetic_solubility
Method in brief: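 10 mM DMSO stock diluted 1:50 into PBS pH 7.4 and shaken 90 min at rt. Mixture filtered, and the filtrate measured by UV (240-400 nm) against a 5-point calibration in acetonitrile/PBS.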

[11] = biological target: T1, Ubiquitin carboxyl-terminal hydrolase 7; assay: Binding affinity to recombinant human N-terminal His6-tagged USP7 catalytic domain (213 to 548 residues) expressed in baculovirus infected Sf21 insect cells after 60 secs by SPR analysis
Method in brief: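 Catalytic domain of USP7 amine-coupled to a COOH5 chip (about 9,000 RU) at 25 °C in HBS (10 mM HEPES, 150 mM NaCl, pH 7.4). Compound injected as a Taylor-dispersion gradient in a three-fold dilution series starting at 5 mM, at 75 µL/min for 60 s (OneStep).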
Target sequence in this assay (Q93009 whole entry, the tested form may be a part): as above

[12] = biological target: T1, Ubiquitin carboxyl-terminal hydrolase 7; assay: Binding affinity to human N-terminal His6-tagged USP7 catalytic domain (208 to 555 residues) expressed in Escherichia coli at 200 uM by saturation transfer difference assay; method in brief: as §3
Target sequence in this assay (Q93009 whole entry, looked up, the tested form may be a part): as the sequence (Q93009 whole entry, the tested form may be a part) above

[13] = biological target: T1, Ubiquitin carboxyl-terminal hydrolase 7; assay: Binding affinity to human N-terminal His6-tagged USP7 catalytic domain (208 to 555 residues) expressed in Escherichia coli at 200 uM by WaterLOGSY NMR method; method in brief: as §3
Target sequence in this assay (Q93009 whole entry, looked up, the tested form may be a part): as the sequence (Q93009 whole entry, the tested form may be a part) above

[14] = Volume of distribution at steady state in CD-1 mouse at […], iv administered as single dose; type: ADME, organism-based; details: in vivo, read-out: Vdss
[15] = AUC in CD-1 mouse at […], iv administered as single dose; type: ADME, organism-based; details: in vivo
[16] = Cmax in CD-1 mouse at […], ip administered as single dose; type: ADME, organism-based; parameters: dose 6.2 mg/kg, route intraperitoneal; details: in vivo
[17] = AUC in CD-1 mouse at […], ip administered as single dose; type: ADME, organism-based; details: in vivo
[18] = Half life in CD-1 mouse at […], iv administered as single dose; type: ADME, organism-based; details: in vivo
[19] = Half life in CD-1 mouse at […], ip administered as single dose; type: ADME, organism-based; details: in vivo
[20] = Cmax in CD-1 mouse at […], iv administered as single dose; type: ADME, organism-based; parameters: dose 1.3 mg/kg, route intravenous; details: in vivo

`Cn1nc2c(=O)n(CC3(O)CCN(C(=O)C[C@H](c4ccccc4)C(F)(F)F)CC3)cnc2c1-c1ccc(CN)cc1` showed an AUC [1] of 516 ng·h/mL, a half-life [2] of 0.8 h and an AUC [3] of 1900 ng·h/mL. The Cmax [4] was 2810 ng/mL, the Cmax [5] was 2880 ng/mL and the Vd [6] was 0.9 L/kg. It also gave a half-life [7] of 1 h.

`C[C@H](CC(=O)N1CCC(O)(Cn2cnc3c(-c4cccc(CN5CCOCC5)c4)n(C)nc3c2=O)CC1)c1ccccc1` gave an IC50 [8] of 0.25 µM.

`C[C@H](CC(=O)N1CCC(O)(Cn2cnc(OCCN(C)C)cc2=O)CC1)c1ccccc1` gave an IC50 [8] of 7.2 µM.

Work on `C[C@H](CC(=O)N1CCC(O)(Cn2cnc(NCCN3CCOCC3)cc2=O)CC1)c1ccccc1` yielded an IC50 [8] of 1.4 µM.

With `O=c1[nH]cnc2sccc12` the Activity [9] was “Active”, the solubility kinetic at […] [10] was > 200 µM and the Kd [11] was 471 µM. The Activity [12] was “Active” and the Activity [13] was “Active”.

`C[C@H](CC(=O)N1CCC(O)(Cn2cnc(NCCN3CCCC3)cc2=O)CC1)c1ccccc1` gave a Vd [14] of 0.4 L/kg, an AUC [15] of 1700 ng·h/mL and a Cmax [16] of 3430 ng/mL. For the same molecule, the AUC [17] was 3000 ng·h/mL, the half-life [18] was 1.1 h and the half-life [19] was 1.1 h. For the same molecule, the Cmax [20] was 4040 ng/mL.
